# Measurements: the array DNA melting data of Ke et al. (doi:10.1101/2024.01.08.574731)
# Assays:
# [1] = melting temperature; fluorescence melt of hairpins on a sequencing array, two-state fit, raised by 9.35 °C to match UV melts; conditions: sodium 0.088 M
# In short: (§1)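 Folding enthalpy and melting temperature were estimated with bootstrapped two-state fits and combined across four replicates by inverse-variance weighting, with fitted temperatures raised by 9.35 °C to match UV melts. The data were Cy3 fluorescence of library hairpins, with annealed Cy3 and quencher oligos, on a sequenced MiSeq flow cell in 50 mM Na-HEPES pH 8.0, 25 mM NaCl, imaged in 2.5 °C steps up to 60 °C and normalised to pre-quench Cy3 and control constructs.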
# [2] = folding enthalpy; higher = less favourable; fluorescence melt of hairpins on a sequencing array, two-state fit; conditions: sodium 0.088 M
# In short: as §1
sequence,measurement,setting,value
GTTCCGCGAAAGCGCAAC (((.(((....))).))),Tm,[1],38.4 °C
same,folding enthalpy,[2],-13.3 kcal/mol
GTTCCGGGAAACCGGAGC (.(((((....))))).),Tm,[1],53.6 °C
same,folding enthalpy,[2],-22.4 kcal/mol
GTTCCGGGAAACTGGAGC (.(((.(....).))).),Tm,[1],36.1 °C
same,folding enthalpy,[2],-21.2 kcal/mol
GTTCCTCGAAAGAGCAAC (((.(((....))).))),Tm,[1],29.4 °C
same,folding enthalpy,[2],-14.3 kcal/mol
GTTCGACGAAAGTCAAAC (((.(((....))).))),Tm,[1],41.7 °C
same,folding enthalpy,[2],-21.3 kcal/mol
GTTCGACGAAAGTCAAC (((.(((....)))))),Tm,[1],36.8 °C
same,folding enthalpy,[2],-15.8 kcal/mol
GTTCGAGAAATCGAAC ((((((....)))))),Tm,[1],54.9 °C
same,folding enthalpy,[2],-39.8 kcal/mol
GTTCGAGGAAACTCGAAC (((((((....))))))),Tm,[1],65 °C
same,folding enthalpy,[2],-42.3 kcal/mol
GTTCGAGGAAACTTGGAC ((.(.((....)).).)),Tm,[1],31.2 °C
same,folding enthalpy,[2],-16 kcal/mol
GTTCGCCGAAAGGCAAC (((.(((....)))))),Tm,[1],43.3 °C
same,folding enthalpy,[2],-12.5 kcal/mol
GTTCGCGAAAGCGGCAAC ((((((....)))..))),Tm,[1],26.8 °C
same,folding enthalpy,[2],-10.2 kcal/mol
GTTCGCGAAAGCGGTAAC ((((((....)))..))),Tm,[1],30.7 °C
same,folding enthalpy,[2],-11 kcal/mol
GTTCGCGAAAGCGTAAC ((((((....))).))),Tm,[1],48 °C
same,folding enthalpy,[2],-13.8 kcal/mol
GTTCGGCCGAAAGGCAAC (((..(((....)))))),Tm,[1],31.3 °C
same,folding enthalpy,[2],-6.89 kcal/mol
GTTCGGCGAAAGCCAAC (((.(((....)))))),Tm,[1],42.9 °C
same,folding enthalpy,[2],-12.3 kcal/mol
GTTCGGCGAAAGCCCAAC (((.(((....))).))),Tm,[1],37.1 °C
same,folding enthalpy,[2],-11.2 kcal/mol
GTTCGGGGAAACCCGAGC (.(((((....))))).),Tm,[1],53.3 °C
same,folding enthalpy,[2],-25.5 kcal/mol
GTTCGGGGAAACCTGAAC ((((.((....)).)))),Tm,[1],49.9 °C
same,folding enthalpy,[2],-38.9 kcal/mol
GTTCGGGGAAACCTGAGC (.((.((....)).)).),Tm,[1],32.6 °C
same,folding enthalpy,[2],-20.5 kcal/mol
GTTCGTCGAAAGACAAC (((.(((....)))))),Tm,[1],42.5 °C
same,folding enthalpy,[2],-17.2 kcal/mol
GTTCGTGGAAACACGGAC ((.((((....)))).)),Tm,[1],54.5 °C
same,folding enthalpy,[2],-42.5 kcal/mol
GTTCGTGGAAACATGAAC ((((.((....)).)))),Tm,[1],47.5 °C
same,folding enthalpy,[2],-37.7 kcal/mol
GTTCTAGGAAACTAGGAC ((.((((....)))).)),Tm,[1],39.7 °C
same,folding enthalpy,[2],-28.5 kcal/mol
GTTCTCCGAAAGGAAAAC (((.(((....))).))),Tm,[1],35.5 °C
same,folding enthalpy,[2],-25.2 kcal/mol
GTTCTCGAAAGAGGAAC ((((((....))).))),Tm,[1],38.3 °C
same,folding enthalpy,[2],-20.8 kcal/mol
GTTCTCGAAAGAGTCAAC ((((((....)))..))),Tm,[1],23.2 °C
same,folding enthalpy,[2],-10.2 kcal/mol
GTTCTCGCGAAAGCGAAC (((..(((....)))))),Tm,[1],27.8 °C
same,folding enthalpy,[2],-7.5 kcal/mol
GTTCTCGGAAACGAGAAC (((((((....))))))),Tm,[1],65.7 °C
same,folding enthalpy,[2],-34.5 kcal/mol
GTTCTGCCGAAAGGCAAC (((..(((....)))))),Tm,[1],25.1 °C
same,folding enthalpy,[2],-7.25 kcal/mol
GTTCTGGGAAACCAAAAC (((.(((....))).))),Tm,[1],26.5 °C
same,folding enthalpy,[2],-12.4 kcal/mol
GTTCTGGGAAACCAGAAC (((((((....))))))),Tm,[1],60.5 °C
same,folding enthalpy,[2],-42.9 kcal/mol
GTTCTGGGAAACCAGGAC ((.((((....)))).)),Tm,[1],49.1 °C
same,folding enthalpy,[2],-31.8 kcal/mol
GTTCTGGGAAACTAGAAC (((((.(....).))))),Tm,[1],42.9 °C
same,folding enthalpy,[2],-29.6 kcal/mol
GTTCTTACGAAAGTAAAC (((..(((....)))))),Tm,[1],21.9 °C
same,folding enthalpy,[2],-6.21 kcal/mol
GTTCTTGGAAACAAGGAC ((.((((....)))).)),Tm,[1],44.6 °C
same,folding enthalpy,[2],-23.9 kcal/mol
GTTGAACGAAAGTTAAC (((.(((....)))))),Tm,[1],30 °C
same,folding enthalpy,[2],-12.3 kcal/mol
GTTGAACGAAAGTTTAAC (((.(((....))).))),Tm,[1],45.3 °C
same,folding enthalpy,[2],-31.7 kcal/mol
GTTGAAGGAAACTTTAAC (((.(((....))).))),Tm,[1],32.1 °C
same,folding enthalpy,[2],-17.7 kcal/mol
